# Laboratory results as given in ChEMBL document CHEMBL3352683, “Rational design of urea-based glutamate carboxypeptidase II (GCPII) inhibitors as versatile tools for specific drug targeting and delivery” (Bioorg Med Chem, 2014).
# Target: Glutamate carboxypeptidase 2 (Homo sapiens, UniProt Q04609)
# Test: Inhibition of human recombinant N-terminal Avi-tagged glutamate carboxypeptidase 2 extracellular domain (44 to 750 amino acids) using pteroyl-di-L-glutamate substrate by HPLC method
# Outline: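 Avi-GCPII (0.2 ng) in 25 mM Bis-Tris propane, 150 mM NaCl, 0.001% octaethylene glycol monododecyl ether, pH 7.4, preincubated with inhibitor (ten concentrations) 5 min at 37 °C. Reaction started with pteroyl-di-L-glutamate (20 µl of 4 µM stock), run 20 min at 37 °C, stopped with 2-PMPA. Substrate and product separated by isocratic HPLC, detected at 281 nm; IC50 from full curves, Ki mean ± SD, duplicate or triplicate.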
# Chain of Glutamate carboxypeptidase 2 (Q04609 whole entry, the tested form may be a part): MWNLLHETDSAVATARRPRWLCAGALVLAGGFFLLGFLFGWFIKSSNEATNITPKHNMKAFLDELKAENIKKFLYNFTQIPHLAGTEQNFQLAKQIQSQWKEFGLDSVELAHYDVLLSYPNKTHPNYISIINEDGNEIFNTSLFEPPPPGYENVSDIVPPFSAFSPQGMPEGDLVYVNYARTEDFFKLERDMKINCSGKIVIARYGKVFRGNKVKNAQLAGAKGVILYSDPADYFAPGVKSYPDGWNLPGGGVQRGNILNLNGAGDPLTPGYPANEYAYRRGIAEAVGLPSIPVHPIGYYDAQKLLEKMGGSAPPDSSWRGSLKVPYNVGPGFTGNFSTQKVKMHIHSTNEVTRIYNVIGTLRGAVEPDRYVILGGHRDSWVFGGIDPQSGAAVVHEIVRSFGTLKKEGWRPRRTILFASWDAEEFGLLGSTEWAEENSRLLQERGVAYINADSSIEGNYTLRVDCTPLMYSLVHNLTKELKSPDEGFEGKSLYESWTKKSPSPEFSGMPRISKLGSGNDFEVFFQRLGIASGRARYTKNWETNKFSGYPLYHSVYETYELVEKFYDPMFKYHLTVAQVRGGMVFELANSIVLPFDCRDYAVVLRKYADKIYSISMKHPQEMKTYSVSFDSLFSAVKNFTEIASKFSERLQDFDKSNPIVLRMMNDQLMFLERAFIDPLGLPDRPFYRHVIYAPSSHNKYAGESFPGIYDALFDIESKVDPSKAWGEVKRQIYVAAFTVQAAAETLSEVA
row,SMILES,Ki
1,O=C(O)CC[C@H](NC(=O)N[C@@H](CCCCNC(=O)CCOCCOCCOCCOCCOCCOCCOCCOCCNC(=O)CCCC[C@@H]1SC[C@@H]2NC(=O)N[C@@H]21)C(=O)O)C(=O)O,6.39 nM
2,O=C(O)CC[C@H](NC(=O)N[C@@H](CCCCNC(=O)CCOCCOCCOCCOCCOCCOCCOCCOCCOCCOCCOCCOCCNC(=O)CCCC[C@@H]1SC[C@@H]2NC(=O)N[C@@H]21)C(=O)O)C(=O)O,10.5 nM
3,CC(=O)NCCOc1ccccc1CC(=O)NCCCC[C@H](NC(=O)N[C@@H](CCC(=O)O)C(=O)O)C(=O)O,1.58 nM
4,O=C(O)CC[C@H](NC(=O)N[C@@H](CCCCNC(=O)Cc1ccccc1OCCNC(=O)CCOCCOCCOCCOCCOCCOCCOCCOCCOCCOCCOCCOCCNC(=O)CCCC[C@H]1SC[C@H]2NC(=O)N[C@H]21)C(=O)O)C(=O)O,28.1 nM
5,CC(=O)NCCOc1ccccc1NC(=O)NCCCC[C@H](NC(=O)N[C@@H](CCC(=O)O)C(=O)O)C(=O)O,0.377 nM
6,O=C(O)CC[C@H](NC(=O)N[C@@H](CCCCNC(=O)Nc1ccccc1OCCNC(=O)CCOCCOCCOCCOCCOCCOCCOCCOCCOCCOCCOCCOCCNC(=O)CCCC[C@@H]1SC[C@@H]2NC(=O)N[C@@H]21)C(=O)O)C(=O)O,7.6 nM
7,O=C(O)CC[C@H](NC(=O)N[C@@H](CCCCN(Cc1ccccc1)C(=O)CCOCCOCCOCCOCCOCCOCCOCCOCCOCCOCCOCCOCCNC(=O)CCCC[C@@H]1SC[C@@H]2NC(=O)N[C@@H]21)C(=O)O)C(=O)O,3.42 nM
8,O=C(O)CC[C@H](NC(=O)N[C@@H](CCCCNC(=O)c1ccccc1OCCNC(=O)CCOCCOCCOCCOCCOCCOCCOCCOCCOCCOCCOCCOCCNC(=O)CCCC[C@@H]1SC[C@@H]2NC(=O)N[C@@H]21)C(=O)O)C(=O)O,11 nM
9,CC(=O)NCCOc1cc(Cl)ccc1C(=O)NCCCC[C@H](NC(=O)N[C@@H](CCC(=O)O)C(=O)O)C(=O)O,0.722 nM
10,CC(=O)NCCOc1cc(Br)ccc1C(=O)NCCCC[C@H](NC(=O)N[C@@H](CCC(=O)O)C(=O)O)C(=O)O,0.268 nM
11,CC(=O)N(CCCC[C@H](NC(=O)N[C@@H](CCC(=O)O)C(=O)O)C(=O)O)Cc1ccc(Br)cc1,0.0449 nM
12,O=C(O)CC[C@H](NC(=O)N[C@@H](CCCCNC(=O)Nc1ccc(Br)cc1OCCNC(=O)CCOCCOCCOCCOCCOCCOCCOCCOCCOCCOCCOCCOCCNC(=O)CCCC[C@@H]1SC[C@@H]2NC(=O)N[C@@H]21)C(=O)O)C(=O)O,3.88 nM
13,NCCCC[C@H](NC(=O)N[C@@H](CCC(=O)O)C(=O)O)C(=O)O,44.3 nM

# More lines, in order of falling Ki, values ahead:
row,Ki,SMILES
1,1.01 nM,CC(=O)NCCOc1cc(F)ccc1C(=O)NCCCC[C@H](NC(=O)N[C@@H](CCC(=O)O)C(=O)O)C(=O)O
2,0.601 nM,CC(=O)NCCOc1ccccc1C(=O)NCCCC[C@H](NC(=O)N[C@@H](CCC(=O)O)C(=O)O)C(=O)O
3,0.6 nM,CC(=O)NCCOc1cc(I)ccc1C(=O)NCCCC[C@H](NC(=O)N[C@@H](CCC(=O)O)C(=O)O)C(=O)O
4,0.312 nM,CC(=O)N(CCCC[C@H](NC(=O)N[C@@H](CCC(=O)O)C(=O)O)C(=O)O)Cc1ccccc1
5,0.221 nM,CC(=O)NCCOc1cc(Br)ccc1NC(=O)NCCCC[C@H](NC(=O)N[C@@H](CCC(=O)O)C(=O)O)C(=O)O
6,0.174 nM,CC(=O)NCCCC[C@H](NC(=O)N[C@@H](CCC(=O)O)C(=O)O)C(=O)O
